Reference: ChEMBL document CHEMBL1137880, “Synthesis and GABA receptor potency of 3-thiomethyl-4-(hetero)aryl-5-amino-1-phenylpyrazoles” (Bioorg Med Chem Lett, 2004)

Columns and labels:
[1] = target: GABA-A receptor; anion channel (Mus musculus) (UniProt Q8BHJ7+P26048+Q8QZW7+P50571+Q9R0Y8+P22723+A2AMW3+P62812+Q9JLF1+P26049+P22933+Q9D6F4+P63080+P27681+P16305); test: Ratio of binding affinity for mouse brain Gamma-aminobutyric acid receptor and housefly Gamma-aminobutyric acid receptor
[2] = test system: GABA-A receptor; anion channel; test: In vitro insecticidal activity as inhibition of [3H]EBOB binding to Gamma-aminobutyric acid GABA-A receptor of housefly neuronal membranes; IA denotes inactive; parameters: species or system Musca domestica
[3] = In vivo percent mortality of cyclodiene resistant allele-homozygous CO fleas at 100 mM was determined using contact assay; type: ADME, organism-based; conditions: Pulicinae
Summary of the method: (§1)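 Cat fleas were exposed by contact at 100 mM. The strains were chosen as genetic variants for the cyclodiene resistance allele, to compare insecticidal activity across them. The read-out was percent mortality.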

[4] = In vivo percent mortality of housefly at 100 mM was determined using contact assay; type: ADME, organism-based; conditions: Musca domestica, topical
[5] = In vivo percent mortality of cyclodiene resistant mixed homozygous and heterozygous NC fleas at 100 mM was determined using contact assay; type: ADME, organism-based; conditions: Pulicinae; summary of the method: as §1
[6] = test system: GABA-A receptor; anion channel; test: In vitro insecticidal activity as inhibition of [3H]EBOB binding to Gamma-aminobutyric acid GABA-A receptor of housefly neuronal membranes; NI denotes negative inhibition; parameters: species or system Musca domestica

Selectivity [1] | Structure (SMILES) | IC50 [2] | other results
500 | CSc1nn(-c2c(Cl)cc(C(F)(F)F)cc2Cl)c(N)c1C#N | – | –
66 | CSc1nn(-c2c(Cl)cc(C(F)(F)F)cc2Cl)c(N)c1-c1ccc(C)cc1 | – | –
– | CSc1nn(-c2c(Cl)cc(C(F)(F)F)cc2Cl)c(N)c1-c1ccccn1 | Not Active | –
346 | COc1cccc(-c2c(SC)nn(-c3c(Cl)cc(C(F)(F)F)cc3Cl)c2N)c1 | – | –
31 | CSc1nn(-c2c(Cl)cc(C(F)(F)F)cc2Cl)c(N)c1-c1cccc(Cl)c1 | – | –
230 | CSc1ccc(-c2c(SC)nn(-c3c(Cl)cc(C(F)(F)F)cc3Cl)c2N)cc1 | – | –
– | CSc1nn(-c2c(Cl)cc(C(F)(F)F)cc2Cl)c(N)c1-c1ccc(Br)cc1 | Not Active | –
20 | CSc1nn(-c2c(Cl)cc(C(F)(F)F)cc2Cl)c(N)c1-c1ccc(F)cc1 | – | –
4 | CSc1nn(-c2c(Cl)cc(C(F)(F)F)cc2Cl)c(N)c1-c1ccccc1 | – | –
– | CSc1nn(-c2c(Cl)cc(C(F)(F)F)cc2Cl)c(N)c1-c1ccc(C)s1 | Not Active | –
– | CSc1ccccc1-c1c(SC)nn(-c2c(Cl)cc(C(F)(F)F)cc2Cl)c1N | Not Active | –
2500 | CSc1nn(-c2c(Cl)cc(C(F)(F)F)cc2Cl)c(N)c1Br | – | –
400 | CCOC(=O)c1c(SC)nn(-c2c(Cl)cc(C(F)(F)F)cc2Cl)c1N | – | –
– | CSc1nn(-c2c(Cl)cc(C(F)(F)F)cc2Cl)c(N)c1-c1ccccc1F | Not Active | –
25 | CSc1nn(-c2c(Cl)cc(C(F)(F)F)cc2Cl)c(N)c1-c1ccc(C(C)=O)s1 | – | –
4 | CSc1nn(-c2c(Cl)cc(C(F)(F)F)cc2Cl)c(N)c1-c1ccc(F)c(Cl)c1 | – | –
– | CSc1nn(-c2c(Cl)cc(C(F)(F)F)cc2Cl)c(N)c1-c1ccc(Cl)cc1 | Not Active | –
44 | CSc1nn(-c2c(Cl)cc(C(F)(F)F)cc2Cl)c(N)c1-c1cccs1 | – | –

Selectivity [1] | Structure (SMILES) | IC50 [2] | other results
43 | CSc1nn(-c2c(Cl)cc(C(F)(F)F)cc2Cl)c(N)c1I | – | –
– | CSc1nn(-c2c(Cl)cc(C(F)(F)F)cc2Cl)c(N)c1-c1cccc(C(C)(C)C)c1 | Not Active | –
– | CSc1nn(-c2c(Cl)cc(C(F)(F)F)cc2Cl)c(N)c1-c1ccncc1 | Not Active | –
– | CSc1nn(-c2c(Cl)cc(C(F)(F)F)cc2Cl)c(N)c1-c1cc(C)cs1 | Not Active | –
434 | CSc1nn(-c2c(Cl)cc(C(F)(F)F)cc2Cl)c(N)c1-c1ccc(Cl)s1 | – | –
– | CSc1nn(-c2c(Cl)cc(C(F)(F)F)cc2Cl)c(N)c1-c1cccc(C(C)C)c1 | Not Active | –
– | CSc1nn(-c2c(Cl)cc(C(F)(F)F)cc2Cl)c(N)c1-c1ccsc1 | Not Active | –
2000 | COc1ccc(-c2c(SC)nn(-c3c(Cl)cc(C(F)(F)F)cc3Cl)c2N)cc1OC | – | –
180 | COc1ccc(-c2c(SC)nn(-c3c(Cl)cc(C(F)(F)F)cc3Cl)c2N)cc1 | – | –
– | CSc1nn(-c2c(Cl)cc(C(F)(F)F)cc2Cl)c(N)c1-c1ccc(C(C)C)cc1 | Not Active | –
– | COc1cc(-c2c(SC)nn(-c3c(Cl)cc(C(F)(F)F)cc3Cl)c2N)cc(OC)c1OC | Not Active | –
12 | CSc1nn(-c2c(Cl)cc(C(F)(F)F)cc2Cl)c(N)c1-c1cc(C(F)(F)F)cc(C(F)(F)F)c1 | – | –
– | CSc1nn(-c2c(Cl)cc(C(F)(F)F)cc2Cl)c(N)c1-c1cccnc1 | Not Active | –
49 | COc1ccc(-c2c(SC)nn(-c3c(Cl)cc(C(F)(F)F)cc3Cl)c2N)c(OC)c1 | – | –
5 | CSc1nn(-c2c(Cl)cc(C(F)(F)F)cc2Cl)c(N)c1-c1cccc(C(F)(F)F)c1 | – | –
666 | CSc1nn(-c2c(Cl)cc(C(F)(F)F)cc2Cl)c(N)c1-c1ccc(C#N)cc1 | – | –
45 | CSc1nn(-c2c(Cl)cc(C(F)(F)F)cc2Cl)c(N)c1C(=O)O | – | –
– | CSc1nn(-c2c(Cl)cc(C(F)(F)F)cc2Cl)c(N)c1-c1cncnc1 | – | IC50 [6]: Not Active

Structure (SMILES) | Selectivity [1] | IC50 [2] | other results
C#Cc1c(SC)nn(-c2c(Cl)cc(C(F)(F)F)cc2Cl)c1N | > 10000 | – | mortality at 100000 µM [3]: 2.2%; mortality at 100000 µM [4]: 80.1%; mortality at 100000 µM [5]: 0%
CSc1nn(-c2c(Cl)cc(C(F)(F)F)cc2Cl)c(N)c1-c1ccc2c(c1)OCO2 | 64 | – | mortality at 100000 µM [3]: 1.4%; mortality at 100000 µM [4]: 27.6%; mortality at 100000 µM [5]: 0%
CSc1nn(-c2c(Cl)cc(C(F)(F)F)cc2Cl)c(N)c1-c1nc(C)no1 | 9 | – | mortality at 100000 µM [3]: 0%; mortality at 100000 µM [4]: 95.4%; mortality at 100000 µM [5]: 0%
CSc1nn(-c2c(Cl)cc(C(F)(F)F)cc2Cl)c(N)c1-c1ccccc1C(F)(F)F | 6000 | – | mortality at 100000 µM [3]: 58.7%; mortality at 100000 µM [4]: 3.9%; mortality at 100000 µM [5]: 0%
CSc1nn(-c2c(Cl)cc(C(F)(F)F)cc2Cl)c(N)c1Cl | 210 | – | mortality at 100000 µM [3]: 32.3%; mortality at 100000 µM [4]: 92.8%; mortality at 100000 µM [5]: 3.3%
CSc1cc(N)n(-c2c(Cl)cc(C(F)(F)F)cc2Cl)n1 | 250 | – | mortality at 100000 µM [3]: 4.4%; mortality at 100000 µM [4]: 42.4%; mortality at 100000 µM [5]: 0%
CSc1nn(-c2c(Cl)cc(C(F)(F)F)cc2Cl)c(N)c1-c1ccccc1C | 400 | – | mortality at 100000 µM [3]: 60.8%; mortality at 100000 µM [4]: 9.6%; mortality at 100000 µM [5]: 0%
CSc1nn(-c2c(Cl)cc(C(F)(F)F)cc2Cl)c(N)c1-c1cnccn1 | 45 | – | mortality at 100000 µM [3]: 77.4%; mortality at 100000 µM [4]: 0%; mortality at 100000 µM [5]: 89.9%
